{"data": "Measurements collected from several papers", "target": "Serine/threonine-protein kinase D1 (PRKD1, Homo sapiens, UniProt Q15139)", "Residues used in one study (Q15139 1-912)": "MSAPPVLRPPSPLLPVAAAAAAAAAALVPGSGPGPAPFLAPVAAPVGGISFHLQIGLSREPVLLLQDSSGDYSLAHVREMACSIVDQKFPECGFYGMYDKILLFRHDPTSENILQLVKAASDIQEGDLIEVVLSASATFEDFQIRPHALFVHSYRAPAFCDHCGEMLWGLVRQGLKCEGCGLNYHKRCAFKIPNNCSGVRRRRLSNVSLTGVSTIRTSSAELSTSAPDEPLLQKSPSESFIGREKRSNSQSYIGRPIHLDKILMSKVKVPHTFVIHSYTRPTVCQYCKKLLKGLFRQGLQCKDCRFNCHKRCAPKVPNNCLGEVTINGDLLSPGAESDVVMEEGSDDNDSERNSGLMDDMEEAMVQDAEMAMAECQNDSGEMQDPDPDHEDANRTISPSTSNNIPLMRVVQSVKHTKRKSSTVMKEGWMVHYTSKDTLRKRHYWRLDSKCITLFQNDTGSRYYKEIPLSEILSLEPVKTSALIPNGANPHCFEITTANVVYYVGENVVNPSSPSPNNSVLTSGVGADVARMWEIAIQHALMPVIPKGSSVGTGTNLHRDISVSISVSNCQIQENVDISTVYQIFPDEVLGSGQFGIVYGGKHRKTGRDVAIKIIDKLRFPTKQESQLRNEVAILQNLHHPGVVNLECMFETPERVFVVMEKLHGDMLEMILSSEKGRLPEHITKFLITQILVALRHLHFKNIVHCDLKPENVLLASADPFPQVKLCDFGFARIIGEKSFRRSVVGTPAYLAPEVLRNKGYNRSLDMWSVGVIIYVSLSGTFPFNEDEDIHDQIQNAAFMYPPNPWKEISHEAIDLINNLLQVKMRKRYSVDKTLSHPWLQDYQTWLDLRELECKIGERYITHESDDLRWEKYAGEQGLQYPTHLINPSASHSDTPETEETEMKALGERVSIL", "note": "Protocols differ between the studies behind these lines."}
{"Compound": "COc1cc(Nc2ncc(F)c(Nc3ccc4c(n3)NC(=O)C(C)(C)O4)n2)cc(OC)c1OC", "test": "binding", "conditions": "10 µM", "endpoint": "inhibition", "value": "17%"}
{"Compound": "COc1ncccc1-c1cnn2ccc(N3CCN(C(=O)OC(C)C)CC3)nc12", "test": "binding, competition with immobilised ligand", "conditions": "1 µM", "endpoint": "remaining binding", "value": "100%"}
{"Compound": "O=c1[nH]c2ccccc2n1C1CCN(Cc2ccc(-c3[nH]c4cc5ncnc5cc4nc3-c3ccccc3)cc2)CC1", "test": "cell-free assay", "conditions": "0.5 µM", "endpoint": "remaining signal", "value": "94.7%"}
{"Compound": "Cc1nn(C)cc1-c1nc2c(N3CCN(Cc4ccc(Cl)cc4)CC3)c(Cl)cnc2[nH]1", "test": "binding, competition with immobilised ligand", "conditions": "1 µM", "endpoint": "remaining binding", "value": "100%"}
{"Compound": "Nc1ncc(-c2nc(N3CCOCC3)nc(N3CCOCC3)n2)c(C(F)F)n1", "test": "binding, competition with immobilised ligand", "conditions": "10 µM", "endpoint": "remaining binding", "value": "80%"}
{"Compound": "N#CC1(c2ccccn2)CCN(Cc2cc(C(=O)O)c(=O)n3ccccc23)CC1", "test": "cell-free assay, competition with immobilised ligand", "conditions": "1 µM", "endpoint": "remaining binding", "value": "87%"}
{"Compound": "Cn1cc(-c2cccc(N3CCc4c(sc5c4CC(C)(C)C5)C3=O)c2CO)cc(Nc2ccncn2)c1=O", "test": "enzyme activity, inhibitor", "conditions": "1 µM", "endpoint": "inhibition", "value": "2%"}
{"Compound": "Cn1cncc1[C@](O)(COc1ccc(C#N)cc1-c1ccc(OC(F)(F)F)cc1)c1ccc(C#N)cc1", "test": "cell-free assay, competition with immobilised ligand", "conditions": "1 µM", "endpoint": "remaining binding", "value": "99%"}
{"Compound": "Cn1cc(-c2cc(F)cc(N3CCn4c(cc5c4CCCC5)C3=O)c2CO)cc(Nc2ccc(N3CCN(C4COC4)CC3)cn2)c1=O", "test": "enzyme activity, inhibitor", "conditions": "0.1 µM", "endpoint": "inhibition", "value": "12%"}
{"Compound": "CC(C)(C)c1cc(C=C(C#N)C#N)cc(Br)c1O", "test": "enzyme activity, inhibitor", "conditions": "0.5 µM", "endpoint": "remaining activity", "value": "100%"}
